One experiment has as its system Escherichia coli. The experiment in a line: Antibacterial activity against Escherichia coli at 10 ug/disk by disk diffusion method. The format is functional. The procedure, abridged:
(§1)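 Disk diffusion, with test compound applied at 10 µg per disk. Streptomycin sulfate served as the reference antibacterial. Procedure followed an earlier report.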
A general note: In agar diffusion tests the substance spreads into inoculated agar from a disc or well.

Another experiment has as its system Bacillus cereus. The experiment in a line: Antibacterial activity against Bacillus cereus at 10 ug/disk by disk diffusion method. It is filed as functional. As to conditions: read-out: DIZ. The gist of the method:
as §1

The next experiment has as its system Staphylococcus aureus. The experiment in a line: Antibacterial activity against Staphylococcus aureus at 10 ug/disk by disk diffusion method. The format is functional. Conditions: read-out: DIZ. The procedure, abridged:
as §1

A further experiment deals with HeLa. Nature of the experiment: Cytotoxicity against human HeLa cells after 72 hrs by MTT assay. The format is functional, cell-based. The procedure, abridged: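 Human cervical carcinoma HeLa cells were exposed for 72 h and viability read by MTT. IC50 values were reported in µg/mL, with doxorubicin and colchicine run as reference standards. Method followed an earlier report.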
(In general: Tetrazolium assays rely on reduction of a dye to a coloured formazan, in cell work by metabolically active cells.)

The subject of another experiment is Aspergillus ochraceus. Nature of the experiment: Antifungal activity against Aspergillus ochraceus at 10 ug/disk by disk diffusion method. The format is functional, organism-based.
In another experiment the test system is Candida albicans. The experiment in a line: […] activity against Candida albicans at 10 ug/disk by disk diffusion method. It is filed as functional, organism-based.

Converted amounts (≈) assume the structure as drawn. The source made the active and inactive calls. No cut-off for these calls is given here.

As to `CN[C@@H]1[C@H](O[C@H]2[C@H](O[C@H]3[C@H](O)[C@@H](O)[C@H](N=C(N)N)[C@@H](O)[C@@H]3N=C(N)N)O[C@@H](C)[C@]2(O)C=O)O[C@@H](CO)[C@H](O)[C@H]1O` [STREPTOMYCIN], the zone of inhibition at 10 µg/disc with Escherichia coli (read-out: DIZ) worked out at 12.5 mm; with Bacillus cereus it was 21 mm; in the experiment on Staphylococcus aureus, 13.5 mm.
Consider `COc1cc2c(c(OC)c1OC)-c1ccc(OC)c(=O)cc1[C@@H](NC(C)=O)CC2` [COLCHICINE], for which the IC50 (in general, the concentration that gives 50% inhibition) in the experiment with HeLa is 21 µg/mL (≈ 52.6 µM).
For the compound `COc1c(O)c(CC=C(C)C)c(CC=C(C)C)c2c1Oc1cc(O)cc(O)c1C(=O)O2` [ATROVIRISIDONE], the “diameter of the inhibition zone (DIZ)” value in the experiment on Escherichia coli was “inactive”. In addition, the zone of inhibition at 10 µg/disc with Bacillus cereus amounted to 7.5 mm; in the experiment with Staphylococcus aureus, 8 mm. This compound also came in with a half-maximal inhibitory concentration (IC50) with HeLa of more than 30 µg/mL. The outcome in the experiment with Aspergillus ochraceus and with Candida albicans was inactive.
For `COC(=O)c1c(O)cc(O)cc1OC1=C(OC)C(=O)C(CC=C(C)C)=C(CC=C(C)C)C1=O` [ATROVIRINONE], the “diameter of the inhibition zone (DIZ)” value with Escherichia coli is “inactive”. Moreover, the zone of inhibition at 10 µg/disc in the experiment on Bacillus cereus and with Staphylococcus aureus was 6.5 mm in each case. In the experiment with HeLa, this compound showed an IC50 of 15 µg/mL (≈ 32.9 µM). Besides, the outcome in the experiment with Aspergillus ochraceus and in the experiment with Candida albicans was inactive.
For the compound `COc1cccc2c1C(=O)c1c(O)c3c(c(O)c1C2=O)C[C@@](O)(C(=O)CO)C[C@@H]3O[C@H]1C[C@H](N)[C@H](O)[C@H](C)O1` [DOXORUBICIN], in the experiment with HeLa, the IC50 is 11 µg/mL (≈ 20.2 µM).

The values are drawn from ChEMBL document CHEMBL1155735, “Isolation and bioactivities of constitutents of the roots of Garcinia atroviridis” (J Nat Prod, 2001).
